The results in this text go back to ChEMBL document CHEMBL1142212, “Length effects in antimicrobial peptides of the (RW)n series” (Antimicrob Agents Chemother, 2007).

Molecules are shown by their SMILES. ≈ marks a conversion by molar mass, not a printed value. Peptide text beside a SMILES is read from it.

The subject of assay [1] is Escherichia coli. Briefly: Growth inhibition of Escherichia coli D31.
The test system of assay [2] is Escherichia coli. Kind of assay: Antimicrobial activity against Escherichia coli D31 after 18 hrs. Particulars: D31, 18 h.
Assay [3] concerns Staphylococcus aureus. Kind of assay: Antimicrobial activity against Staphylococcus aureus ATCC BAA44 after 18 hrs.
The test system of assay [4] is Staphylococcus aureus. Briefly: Growth inhibition of Staphylococcus aureus ATCC BAA44.
The next assay relates to Erythrocyte. Briefly: Hemolytic activity in sheep red blood cells. The assay is classed as functional, Ovis aries. Put shortly:
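Fresh sheep erythrocyte suspension was incubated with peptide in PBS pH 7.2 at 37°C for 30 min, then centrifuged at 3,000 rpm for 10 min. Supernatant was diluted 40-fold in water and read at OD540. Buffer gave 0% and 1% Triton-X gave 100% hemolysis. HD50 is the concentration giving 50% hemolysis, taken from dose-response curves.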

Regarding `N=C(N)NCCC[C@H](N)C(=O)N[C@@H](Cc1c[nH]c2ccccc12)C(N)=O` (H-Arg-Trp-NH2), the IC50 in the assay with Escherichia coli [1] stood at 4300 µM; in the assay with Staphylococcus aureus [4], 2100 µM. Also, the results for the MBC50 with Escherichia coli [2] and in the assay with Staphylococcus aureus [3] were 4700 µM (≈ 1690 µg/mL) and 2300 µM (≈ 827 µg/mL), respectively. In addition, the HD50 in the assay with Erythrocyte was 8900 µM.

Consider `N=C(N)NCCC[C@H](NC(=O)[C@H](Cc1c[nH]c2ccccc12)NC(=O)[C@@H](N)CCCNC(=N)N)C(=O)N[C@@H](Cc1c[nH]c2ccccc12)C(N)=O` (H-RWRW-NH2), for which the results for the IC50 in the assay with Escherichia coli [1] and in the assay with Staphylococcus aureus [4] were 730 µM and 210 µM, respectively. The MBC50 against Escherichia coli [2] was found to be 990 µM (≈ 695 µg/mL); with Staphylococcus aureus [3], 620 µM (≈ 435 µg/mL). Also, in the assay with Erythrocyte, the HD50 amounted to 3700 µM.

On to `N=C(N)NCCC[C@H](NC(=O)[C@H](Cc1c[nH]c2ccccc12)NC(=O)[C@H](CCCNC(=N)N)NC(=O)[C@H](Cc1c[nH]c2ccccc12)NC(=O)[C@@H](N)CCCNC(=N)N)C(=O)N[C@@H](Cc1c[nH]c2ccccc12)C(N)=O` (H-RWRWRW-NH2), for which the IC50 in the assay on Escherichia coli [1] was 16 µM; with Staphylococcus aureus [4] it was 8 µM. The results for the MBC50 with Escherichia coli [2] and with Staphylococcus aureus [3] were 29 µM (≈ 30.3 µg/mL) and 15 µM (≈ 15.7 µg/mL), respectively. This molecule came in with an HD50 with Erythrocyte of 210 µM.

For `N=C(N)NCCC[C@H](NC(=O)[C@H](Cc1c[nH]c2ccccc12)NC(=O)[C@H](CCCNC(=N)N)NC(=O)[C@H](Cc1c[nH]c2ccccc12)NC(=O)[C@H](CCCNC(=N)N)NC(=O)[C@H](Cc1c[nH]c2ccccc12)NC(=O)[C@H](CCCNC(=N)N)NC(=O)[C@H](Cc1c[nH]c2ccccc12)NC(=O)[C@@H](N)CCCNC(=N)N)C(=O)N[C@@H](Cc1c[nH]c2ccccc12)C(N)=O`, the IC50 came out at 6.2 µM in the assay on Escherichia coli [1] and 3.6 µM in the assay with Staphylococcus aureus [4]. Further, the MBC50 is 7.2 µM (≈ 12.4 µg/mL) against Escherichia coli [2] and 6.9 µM (≈ 11.9 µg/mL) in the assay on Staphylococcus aureus [3]. The HD50 with Erythrocyte is 76 µM.

On to `N=C(N)NCCC[C@H](NC(=O)[C@H](Cc1c[nH]c2ccccc12)NC(=O)[C@H](CCCNC(=N)N)NC(=O)[C@H](Cc1c[nH]c2ccccc12)NC(=O)[C@H](CCCNC(=N)N)NC(=O)[C@H](Cc1c[nH]c2ccccc12)NC(=O)[C@@H](N)CCCNC(=N)N)C(=O)N[C@@H](Cc1c[nH]c2ccccc12)C(N)=O` (H-RWRWRWRW-NH2), for which the IC50 in the assay on Escherichia coli [1] worked out at 9.6 µM; in the assay with Staphylococcus aureus [4] it was 5.1 µM. The MBC50 against Escherichia coli [2] was 14 µM (≈ 19.4 µg/mL); against Staphylococcus aureus [3], 12 µM (≈ 16.6 µg/mL). For the same molecule, the HD50 in the assay with Erythrocyte was 100 µM.

The term IC50 denotes the concentration that gives 50% inhibition.
